Laboratory results from ChEMBL document CHEMBL3124905, “Isothiocoumarin-3-carboxylic acid derivatives: synthesis, anticancer and antitrypanosomal activity evaluation” (Eur J Med Chem, 2014).
Values belong to the compound of their own block, whether it stands above or below them.

How the values were obtained:
SF-268 = experiment: Anticancer activity against human SF268 cells assessed as cell growth at 100 uM after 48 hrs by SRB assay; assay type: functional; details: SF-268, 48 h, read-out: Activity
Outline: (§1)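 NCI one-dose primary screen on a three-line panel (breast MCF7, lung NCI-H460, CNS SF-268). Cells were inoculated and preincubated 24–48 h, then exposed to a single concentration of 10−4 M for 48 h. The endpoint was sulforhodamine B protein staining, and results are expressed as percent growth relative to untreated control cells. Negative values denote cytotoxicity.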

NCI-H460 = experiment: Anticancer activity against human NCI-H460 cells assessed as cell growth at 100 uM after 48 hrs by SRB assay; assay type: functional; details: NCI-H460, 48 h, read-out: Activity; outline: as §1
[1] = Acute toxicity in ip dosed white mouse; assay type: organism-based; details: in vivo
Outline: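 White male mice, 23-25 g, dosed intraperitoneally with compound dissolved in 0.9% NaCl saline plus 1-2 drops Polysorbate 80 (Tween-80). Solutions prepared immediately before use. Doses ranged 100-1000 mg/kg, testing 4 or 5 doses with 6 animals per dose. LD50 derived by the Litchfield-Wilcoxon method.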

MCF7 = experiment: Anticancer activity against human MCF7 cells assessed as cell growth at 100 uM after 48 hrs by SRB assay; assay type: functional; details: MCF7, 48 h, read-out: Activity; outline: as §1
[2] = tested on: Trypanosoma brucei brucei; experiment: Antitrypanosomal activity against bloodstream form of Trypanosoma brucei brucei strain 90-13 assessed as inhibition of parasite growth at 1 ug/ml after 72 hrs by resazurin reduction test; assay type: functional; details: strain 90-13, 72 h
Outline: (§2)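 Trypanosoma brucei brucei 90-13 bloodstream forms, grown in HMI9 with 10% FCS at 37 °C under 5% CO2. Log-phase parasites were seeded at 10^5 cells/mL with or without inhibitor, with stocks prepared in DMSO. After 72 h, resazurin was added and fluorescence was read at 530/590 nm after a further 4 h. Percent growth inhibition was calculated versus drug-free parasites, with DMSO as control.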

[3] = tested on: Trypanosoma brucei brucei; experiment: Antitrypanosomal activity against bloodstream form of Trypanosoma brucei brucei strain 90-13 assessed as inhibition of parasite growth at 10 ug/ml after 72 hrs by resazurin reduction test; assay type: functional; details: strain 90-13, 72 h; outline: as §2
[4] = Growth inhibition of human SNB cells after 48 hrs by SRB assay; assay type: functional
Outline: (§3)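 NCI five-dose assay against the ~60-cell-line panel (nine cancer types). Tenfold dilutions from 10−4 to 10−8 M were used with continuous 48-h exposure and SRB absorbance readout. Percent growth was computed from time-zero, control and treated absorbances. GI50 is the concentration giving 50% lower net protein increase than controls. Values not reached are reported as beyond the tested range.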

[5] = Growth inhibition of human HOP92 cells after 48 hrs by SRB assay; assay type: functional; details: HOP-92, 48 h; outline: as §3
[6] = Growth inhibition of human RXF393 cells after 48 hrs by SRB assay; assay type: functional; details: RXF 393, 48 h; for TGI: read-out: pTGI (converted); outline: as §3
SK-MEL-5 = experiment: Growth inhibition of human SK-MEL-5 cells after 48 hrs by SRB assay; assay type: functional; details: SK-MEL-5, 48 h; outline: as §3
[7] = Growth inhibition of human UACC257 cells after 48 hrs by SRB assay; assay type: functional; details: UACC-257, 48 h
Outline: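 NCI ~60-cell-line five-dose screen. Cells were preincubated 24-48 h, then given compound at 10-fold dilutions from 10^-4 to 10^-8 M with 48 h continuous exposure. SRB protein stain was read by absorbance at time zero, in untreated control and with drug. GI50 was derived from [(Ti-Tz)/(C-Tz)]x100=50, TGI from Ti=Tz, and LC50 from [(Ti-Tz)/Tz]x100=-50.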

NCI/ADR-RES = experiment: Growth inhibition of human NCI/ADR-RES cells after 48 hrs by SRB assay; assay type: functional; outline: as §3
IGROV-1 = experiment: Growth inhibition of human IGROV1 cells after 48 hrs by SRB assay; assay type: functional; details: IGROV-1, 48 h; outline: as §3
BT-549 = experiment: Growth inhibition of human BT549 cells after 48 hrs by SRB assay; assay type: functional; details: BT-549, 48 h; outline: as §3
[8] = Growth inhibition of human EKVX cells after 48 hrs by SRB assay; assay type: functional; outline: as §3

SMILES: COc1ccc2cc(C(=O)Nc3ccc(S(N)(=O)=O)cc3)sc(=O)c2c1OC
growth at 100 µM (SF-268): 74%
growth at 100 µM (NCI-H460): 97%
LD50 [1]: 870 mg/kg
growth at 100 µM (MCF7): 72%
inhibition at 1 µg/mL [2]: 59.8%
inhibition at 10 µg/mL [3]: > 50%

SMILES: COc1ccc2cc(C(=O)OC(C)C)sc(=O)c2c1OC
GI50 [4]: 23.4 µM
TGI ([4]; read-out: pTGI (converted)): 53.7 µM
GI50 [5]: 28.8 µM
TGI ([5]; read-out: pTGI (converted)): 85.1 µM
GI50 [6]: 20 µM
TGI [6]: 45.7 µM

GI50 (SK-MEL-5): 24.5 µM
GI50 (BT-549): 24.5 µM
SMILES: CC(C)OC(=O)c1cc2ccccc2c(=O)s1
TGI (SK-MEL-5; read-out: pTGI (converted)): 49 µM
GI50 [7]: 19.5 µM
TGI ([7]; read-out: pTGI (converted)): 66.1 µM
GI50 (NCI/ADR-RES): 26.9 µM
TGI (NCI/ADR-RES; read-out: pTGI (converted)): 69.2 µM
growth at 100 µM (SF-268): 69%
GI50 (IGROV-1): 20.9 µM
TGI (IGROV-1; read-out: pTGI): > 100 µM
GI50 [6]: 15.1 µM
TGI [6]: 67.6 µM
growth at 100 µM (NCI-H460): 13%
TGI (BT-549; read-out: pTGI (converted)): 63.1 µM
growth at 100 µM (MCF7): 87%
GI50 [8]: 19.1 µM
TGI ([8]; read-out: pTGI (converted)): 52.5 µM
